Results as given in ChEMBL document CHEMBL1152452, “Modifications incorporated in CpG motifs of oligodeoxynucleotides lead to antagonist activity of toll-like receptors 7 and 9” (2009).
Activity calls are given as the source filed them. No cut-off for these calls is given here.

Columns and labels:
Mus musculus [1] = experiment: Immunostimulatory activity in C57BL/6 mouse assessed as induction of MIP-1alpha level in serum at 2 mg/kg, sc after 2 hrs by Luminex multiplex assay; type: functional, organism-based; set-up: dose 2 mg/kg
Method in brief: (§1)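 Female C57BL/6 mice, 5–6 weeks old, n = 3, received a single 2 mg/kg subcutaneous ODN injection in the right flank. Blood was taken by retro-orbital bleeding 2 h later. Naive mice served as baseline. Representative of three experiments.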

J774 = experiment: Inhibition of 5'-CTATCTGACGTTCTCTGT-3'-activated NF-kappaB activity in mouse J774 cells at 2.5 ug/ml after 1 hr by EMSA; type: cell-based
Method in brief: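 J774 murine macrophages were grown in DMEM with 10% FBS and antibiotics, plated at 5 × 10^6 cells/well, and co-incubated for 1 h with the agonist ODN (0.5 µg/mL) and test ODN (2.5 µg/mL). Nuclear extracts were prepared and NF-κB binding was analysed by EMSA on native polyacrylamide gels with autoradiography.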

[2] = target: T1, Toll-like receptor 9 (Mus musculus) (UniProt Q9EQU3); experiment: Activation of mouse TLR9 expressed in HEK293 cells assessed as NF-kappaB level at 0.3 ug/mL after 18 hrs by reporter gene assay; type: cell-based
T1 sequence (whole entry): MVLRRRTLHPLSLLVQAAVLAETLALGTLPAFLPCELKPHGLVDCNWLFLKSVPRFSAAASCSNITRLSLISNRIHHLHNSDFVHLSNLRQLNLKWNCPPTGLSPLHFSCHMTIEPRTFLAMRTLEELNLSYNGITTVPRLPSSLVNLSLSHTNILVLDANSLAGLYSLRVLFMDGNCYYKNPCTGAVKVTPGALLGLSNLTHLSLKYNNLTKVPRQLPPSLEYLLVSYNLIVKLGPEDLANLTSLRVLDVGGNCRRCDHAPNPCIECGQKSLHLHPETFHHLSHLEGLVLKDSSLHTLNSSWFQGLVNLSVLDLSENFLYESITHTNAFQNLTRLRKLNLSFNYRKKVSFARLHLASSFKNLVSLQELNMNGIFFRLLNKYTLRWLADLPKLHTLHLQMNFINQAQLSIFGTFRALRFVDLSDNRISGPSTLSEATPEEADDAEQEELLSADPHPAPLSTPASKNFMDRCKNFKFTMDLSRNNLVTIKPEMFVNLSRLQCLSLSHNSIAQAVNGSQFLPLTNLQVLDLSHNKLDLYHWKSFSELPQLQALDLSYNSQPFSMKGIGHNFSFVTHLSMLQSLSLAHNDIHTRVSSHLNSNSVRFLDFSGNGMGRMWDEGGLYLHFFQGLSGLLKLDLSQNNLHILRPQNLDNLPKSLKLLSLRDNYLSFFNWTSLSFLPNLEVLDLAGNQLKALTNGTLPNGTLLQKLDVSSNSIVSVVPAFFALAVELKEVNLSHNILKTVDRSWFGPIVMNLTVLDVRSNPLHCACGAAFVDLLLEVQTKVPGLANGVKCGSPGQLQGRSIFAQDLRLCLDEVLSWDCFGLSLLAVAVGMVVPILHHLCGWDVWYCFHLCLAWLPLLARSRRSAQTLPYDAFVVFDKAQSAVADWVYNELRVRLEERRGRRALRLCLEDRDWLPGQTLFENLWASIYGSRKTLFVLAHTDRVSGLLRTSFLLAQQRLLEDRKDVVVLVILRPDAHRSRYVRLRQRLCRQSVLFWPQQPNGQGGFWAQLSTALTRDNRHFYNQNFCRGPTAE
Method in brief: (§2)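 HEK293 cells stably expressing mouse TLR9 were transiently transfected with a SEAP reporter for 6 h, then stimulated with ODN at 0.1, 0.3 or 1 μg/mL for 18 h. Reporter expression is given as fold change in NF-κB activity over medium. Representative of two independent experiments.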

Mus musculus [3] = experiment: Immunostimulatory activity in C57BL/6 mouse assessed as induction of TNFalpha level in serum at 2 mg/kg, sc after 2 hrs by Luminex multiplex assay; type: functional, organism-based; set-up: dose 2 mg/kg; method in brief: as §1
Splenocyte [4] = experiment: Inhibition of 5'-CTATCTGACGTTCTCTGT-3'-induced IL6 secretion in C57BL/6 mouse splenocytes after 24 hrs by sandwich ELISA; type: functional, cell-based
Method in brief: (§3)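 Splenocytes from 5–8-week C57BL/6 mice, 5 × 10^6 cells/mL in RPMI complete medium, were co-incubated with the TLR9 agonist ODN (1 µg/mL) plus test ODN at 1 or 4 µg/mL, or over a concentration series, at 37 °C for 24 h. Supernatant IL-12 or IL-6 was measured by sandwich ELISA. Runs were done in duplicate, with three independent experiments.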

Mus musculus [5] = experiment: Immunostimulatory activity in C57BL/6 mouse assessed as inhibition of 5'-CTATCTGACGTTCTCTGT-3'-induced KC production in serum at 2 mg/kg, sc administered 24 hrs prior to 5'-CTATCTGACGTTCTCTGT-3' challenge measured after 2 hrs by Luminex multiplex assay; type: functional, organism-based; set-up: dose 2 mg/kg
Method in brief: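 C57BL/6 mice received 2 mg/kg ODN sc in one flank. After 24 h, the TLR9 agonist ODN was given at 0.5 mg/kg sc in the opposite flank. Blood was drawn 2 h later and serum cytokines/chemokines were quantified by Luminex multiplex assay. Percent inhibition was taken against the agonist alone. Representative of three experiments.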

[6] = target: T1, Toll-like receptor 9 (Mus musculus); experiment: Activation of mouse TLR9 expressed in HEK293 cells assessed as NF-kappaB level at 0.1 ug/mL after 18 hrs by reporter gene assay; type: cell-based; method in brief: as §2
Mus musculus [7] = experiment: Immunostimulatory activity in C57BL/6 mouse assessed as inhibition of 5'-CTATCTGACGTTCTCTGT-3'-induced IL12 production in serum at 2 mg/kg, sc administered 24 hrs prior to 5'-CTATCTGACGTTCTCTGT-3' challenge measured after 2 hrs by sandwich ELISA; type: functional; conditions: C57BL/6, sc, route subcutaneous
Method in brief: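 C57BL/6 mice were pretreated sc in the right flank with 2, 5 or 10 mg/kg ODN. After 24 h, the TLR9 agonist ODN was given at 0.5 mg/kg sc in the left flank. Serum IL-12 was measured by ELISA 2 h later. Representative of two experiments.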

Splenocyte [8] = experiment: Immunostimulatory activity in C57BL/6 mouse splenocytes assessed as induction of IL6 secretion at 2 to 10 ug/ml after 24 hrs by sandwich ELISA; type: functional, cell-based
Method in brief: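 C57BL/6 splenocytes (mice 5–8 weeks) at 5 × 10^6 cells/mL in RPMI complete medium. ODNs dissolved in PBS were added and the cells incubated at 37 °C for 24 h. Supernatant IL-12 or IL-6 was measured by sandwich ELISA. Runs were done two or three times, in duplicate per concentration.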

Splenocyte [9] = experiment: Inhibition of 5'-CTATCTGACGTTCTCTGT-3'-induced IL12 secretion in C57BL/6 mouse splenocytes after 24 hrs by sandwich ELISA; type: functional, cell-based; method in brief: as §3
Mus musculus [10] = experiment: Immunostimulatory activity in C57BL/6 mouse assessed as inhibition of TLR3 agonist-induced MIG production in serum at 10 mg/kg, sc administered 24 hrs prior to TLR3 agonist challenge measured after 2 hrs by Luminex multiplex assay
Mus musculus [11] = experiment: Immunostimulatory activity in C57BL/6 mouse assessed as inhibition of LPS-induced IL10 production in serum at 10 mg/kg, sc administered 24 hrs prior to LPS challenge measured after 2 hrs by Luminex multiplex assay

Compound | Activity (Mus musculus [1]) | Activity (J774) | Activity [2] | Activity (Mus musculus [3]) | Activity (Splenocyte [4]) | Activity (Mus musculus [5]) | Activity [6] | inhibition in vivo at 2 mg/kg (Mus musculus [7]) [%] | Activity (Splenocyte [8]) | Activity (Splenocyte [9]) | Activity (Mus musculus [10]) | Activity (Mus musculus [11])
COC1[C@H](n2cc(C)c(N)nc2=O)O[C@H](COP(=O)(S)O[C@H]2C[C@H](n3cnc4c(N)ncnc43)O[C@@H]2COP(=O)(S)O[C@H]2C[C@H](n3cnc4c(=O)[nH]c(N)nc43)O[C@@H]2COP(=O)(S)O[C@H]2C[C@H](n3cc(C)c(=O)[nH]c3=O)O[C@@H]2COP(=O)(S)O[C@H]2C[C@H](n3ccc(N)nc3=O)O[C@@H]2COP(=O)(S)O[C@H]2C[C@H](n3cc(C)c(=O)[nH]c3=O)O[C@@H]2COP(=O)(S)O[C@H]2C[C@H](n3cnc4c(N)ncnc43)O[C@@H]2COP(=O)(S)O[C@H]2C[C@H](n3cc(C)c(=O)[nH]c3=O)O[C@@H]2COP(=O)(S)O[C@H]2C[C@H](n3ccc(N)nc3=O)O[C@@H]2CO)[C@H]1OP(=O)(S)OC[C@H]1O[C@@H](n2cnc3c(=O)[nH]c(N)nc32)C[C@@H]1OP(=O)(S)OC[C@H]1O[C@@H](n2cc(C)c(=O)[nH]c2=O)C[C@@H]1OP(=O)(S)OC[C@H]1O[C@@H](n2cc(C)c(=O)[nH]c2=O)C[C@@H]1OP(=O)(S)OC[C@H]1O[C@@H](n2ccc(N)nc2=O)C[C@@H]1OP(=O)(S)OC[C@H]1O[C@@H](n2cc(C)c(=O)[nH]c2=O)C[C@@H]1OP(=O)(S)OC[C@H]1O[C@@H](n2ccc(N)nc2=O)C[C@@H]1OP(=O)(S)OC[C@H]1O[C@@H](n2cc(C)c(=O)[nH]c2=O)C[C@@H]1OP(=O)(S)OC[C@H]1O[C@@H](n2cnc3c(=O)[nH]c(N)nc32)C[C@@H]1OP(=O)(S)OC[C@H]1O[C@@H](n2cc(C)c(=O)[nH]c2=O)C[C@@H]1O (some centres not stated) | inactive | Active | inactive | inactive | Dose-dependent effect | Active | inactive | 50 | Active | Dose-dependent effect | – | –
COC1[C@H](n2cnc3c(=O)[nH]c(N)nc32)O[C@H](COP(=O)(S)O[C@H]2C[C@H](n3cc(C)c(N)nc3=O)O[C@@H]2COP(=O)(S)O[C@H]2C[C@H](n3cnc4c(N)ncnc43)O[C@@H]2COP(=O)(S)O[C@H]2C[C@H](n3cnc4c(=O)[nH]c(N)nc43)O[C@@H]2COP(=O)(S)O[C@H]2C[C@H](n3cc(C)c(=O)[nH]c3=O)O[C@@H]2COP(=O)(S)O[C@H]2C[C@H](n3ccc(N)nc3=O)O[C@@H]2COP(=O)(S)O[C@H]2C[C@H](n3cc(C)c(=O)[nH]c3=O)O[C@@H]2COP(=O)(S)O[C@H]2C[C@H](n3cnc4c(N)ncnc43)O[C@@H]2COP(=O)(S)O[C@H]2C[C@H](n3cc(C)c(=O)[nH]c3=O)O[C@@H]2COP(=O)(S)O[C@H]2C[C@H](n3ccc(N)nc3=O)O[C@@H]2CO)[C@H]1OP(=O)(S)OC[C@H]1O[C@@H](n2cc(C)c(=O)[nH]c2=O)C[C@@H]1OP(=O)(S)OC[C@H]1O[C@@H](n2cc(C)c(=O)[nH]c2=O)C[C@@H]1OP(=O)(S)OC[C@H]1O[C@@H](n2ccc(N)nc2=O)C[C@@H]1OP(=O)(S)OC[C@H]1O[C@@H](n2cc(C)c(=O)[nH]c2=O)C[C@@H]1OP(=O)(S)OC[C@H]1O[C@@H](n2ccc(N)nc2=O)C[C@@H]1OP(=O)(S)OC[C@H]1O[C@@H](n2cc(C)c(=O)[nH]c2=O)C[C@@H]1OP(=O)(S)OC[C@H]1O[C@@H](n2cnc3c(=O)[nH]c(N)nc32)C[C@@H]1OP(=O)(S)OC[C@H]1O[C@@H](n2cc(C)c(=O)[nH]c2=O)C[C@@H]1O (some centres not stated) | inactive | Active | inactive | inactive | Dose-dependent effect | Active | inactive | 14 | Active | Dose-dependent effect | inactive | inactive
